Bioassay records as filed in PubChem.
L major viab: Leishmania major promastigote growth inhibition. Leishmania major promastigotes, resazurin fluorescence viability. 200,000 tested, 9% active. inhibition, % at 10 µM; in the data active = inhibition above about 50%;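 also: promastigotes grown with compound for 44 hours at 28 °C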
PMI act satM6P: PMI (human) activation, high substrate; P34949; 190,000 tested, 0.34% active; activation factor at 20 µM; coupled PMI enzyme assay, resazurin fluorescence, 20 min; active compounds read high; 1 = untreated enzyme, 0 = substrate-free blank;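 active = activation factor of 2 or more at 20 µM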
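Material: human phosphomannose isomerase with PGI, G6PDH, diaphorase coupling enzymes. Quantity: 15 ng/mL PMI. Medium: HEPES pH 7.4 buffer with MgCl2 and Tween-20. Reagent: Near-saturating mannose-6-phosphate, 1.0 mM. Compound: 20 µM single dose. Times: enzyme reaction with compound 20 min at room temperature. Detection: resorufin fluorescence at Ex 544/Em 590 nm.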
Calpain2 inh: inhibitors of pig calpain II; purified calpain II, fluorogenic peptide substrate, 30 min; inhibition, % at 16 µM; 220,000 tested, 0.37% active; AID 1236;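 active = inhibition above about 50%, limit read from the data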
PMI act: phosphomannose isomerase (human) activation. P34949. purified human PMI, coupled resazurin fluorescence, 20 min; active compounds read high; 1 = vehicle control, 0 substrate-free wells. activation factor at 20 µM. 190,000 tested, 0.005% active. AID 1214;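 active = activation factor of 2 or more at 20 µM, relative to plate controls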
Rad51 HR inh: blocks human Rad51 in homologous recombination; Q06609; hRad51 DNA strand exchange, fluorescence dequenching; inhibition, % at 10 µM; 200,000 tested, 0.085% active; AID 1385;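 active = inhibition above 40% at the single screening dose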;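 also: 0% = DMSO control wells and 100% = blanks with heterologous ssDNA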
Target sequence (Q06609 whole entry, looked up): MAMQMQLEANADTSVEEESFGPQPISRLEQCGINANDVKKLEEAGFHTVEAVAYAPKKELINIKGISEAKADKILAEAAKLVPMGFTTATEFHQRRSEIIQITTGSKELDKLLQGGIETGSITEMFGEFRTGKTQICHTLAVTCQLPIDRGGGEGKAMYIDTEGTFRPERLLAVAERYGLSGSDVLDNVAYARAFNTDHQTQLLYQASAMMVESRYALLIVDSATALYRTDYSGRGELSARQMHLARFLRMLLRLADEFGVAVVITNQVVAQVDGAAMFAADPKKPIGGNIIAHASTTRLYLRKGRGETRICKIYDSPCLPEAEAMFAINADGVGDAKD
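System: human Rad51 nucleoprotein filaments preassembled on unlabelled ssDNA. Reagent: labelled 47-mer dsDNA for strand exchange. Schedule: 30-min compound preincubation and 15-min exchange, both room temperature. Measured by: FRET fluorescence dequenching, excitation 485 nm, emission 520 nm. Read-out: Fluorescence-based percent inhibition, control- and blank-normalised. Benchmarks: plate controls and plate blanks.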
WT yeast gro inh: growth inhibition of WT yeast, mitochondrial fusion screen; inhibition, % at 10 µM; AID 1362; mitochondrial fusion phenotypic screen, WT strain; 190,000 tested, 2.1% active; in the data active = inhibition above about 58%; tested in S. cerevisiae
Starred values were filed as active, the others as inactive; i = inactive; / = not tested or not shown. Only some compounds are listed: those with a hit (about 9.8% of all), similar ones and a draw of the others.

SMILES	L major viab	PMI act satM6P	Calpain2 inh	PMI act	Rad51 HR inh	WT yeast gro inh
Cc1cc(NC(=O)Nc2ccc(Cl)c(Cl)c2)n(-c2ccccc2)n1	/	/	18.9	/	8.1	/
COc1cc2c(C(=O)N3CCN(c4ccccc4C)CC3)c(C)oc2cc1Br	14.7	0.9	-11.0	1	3.7	43.0
O=C(CCC(=O)Nc1cccc2ccccc12)N/N=C/c1ccco1	-1.9	0.9	-3.0	1	-4.3	-20.5
Cc1ccc(/C=C/C(=O)OCC(=O)Nc2cccc(S(=O)(=O)N(C)C)c2)o1	-5.2	0.9	9.3	0.9	/	6.1
Cc1cnc(C(=O)Nc2cccc3cccnc23)cn1	97.4*	1	-11.6	1.1	/	-5.7
CC1CSc2n(-c3cccc(C(F)(F)F)c3)cc(-c3ccccc3)[n+]21 (stereo not drawn)	86.8*	0.9	11.9	0.9	4.6	-1.8
O=C(COC(=O)C1=COCCO1)Nc1ccc(OC(F)F)cc1	-2.7	1.1	-17.9	1	33.7	-2.5
Fc1cccc(Cc2noc(CN3CCSCC3)n2)c1	-5.1	1.1	34.4	1	/	-6.1
CCCN1C(=O)/C(=C\C=C2/C=CN(CC)c3ccccc32)SC1=S	-1.7	0.3	5.5	0.7	-14.8	59.2*
CCC(=O)Nc1cc(-c2nn(C)c(=O)c3ccccc23)ccc1N1CCOCC1	0.5	1.1	14.5	1.1	/	-16.9
CC(=O)Nc1nnc(CSCc2ccccc2F)s1	/	/	-13.0	/	4.4	/
COC(=O)c1sc2ccccc2c1NC(=O)c1ccc(S(=O)(=O)N2CC(C)CC(C)C2)cc1 (stereo not drawn)	-2.1	0.8	-96.2	0.8	/	-0.7
CC1=CC(=O)c2c(O)ccc(O)c2C1=O	97.6*	1.3	46.7	1.5	-35.5	34.8
CCOC(=O)N1CCc2c(sc(NC(=O)CN(CC)CC)c2C#N)C1	/	/	7.0	/	10.8	/
O=C(CNc1ccccc1)N/N=C/c1ccc([N+](=O)[O-])o1	100.0*	0.9	-4.8	1	1.1	-1.3
CC1Nc2nc(N(C)C)[nH]c(=O)c2NC1C (stereo not drawn)	-3.0	2.7*	-194.1	1.8	6.2	0.2
COc1ccc(N=c2cc(-c3ccc(OC)cc3)oc3ccccc23)cc1	41.9	0.9	37.8	0.8	/	76.2*
CC(C)CN1CCC(CN(C)Cc2nc(-c3cnccn3)no2)CC1	-1.7	0.9	-5.2	0.9	/	0.9
CC(=O)NCCc1nc2ccccc2n1CCOc1ccccc1	/	/	1.2	/	7.0	/
COc1ccc(COc2cc(-c3cccc(OC)c3)nc3ccc(NC(=O)C(C)C)cc23)cc1	100.1*	0.9	-32.2	1.1	-6.9	-1.6
NNc1nc2c(-c3ccc(F)cc3)nnn2c2ccccc12	96.8*	0.7	-109.8	1	-27.9	34.3
CC(Sc1nc(N2CCOCC2)nc(N2CCOCC2)n1)C(=O)Nc1ccccc1 (stereo not drawn)	9.8	1	19.9	1	-4.0	5.7
CCOC(=O)N1CCN(C(=O)CN(C)S(=O)(=O)c2ccc3c(c2)c(=O)n(C)c(=O)n3C)CC1	-3.0	1.1	-19.5	1	9.1	-0.9
O=C1/C(=C/c2cccnc2)Oc2cc(OS(=O)(=O)c3ccccc3)ccc21	57.0*	1.1	-105.8	1.1	3.4	-18.1
CCc1ccc(NC(=S)N2CCCCCCC2)cc1	55.9*	1.1	26.8	1.1	-4.4	64.3*
SMILES	L major viab	PMI act satM6P	Calpain2 inh	PMI act	Rad51 HR inh	WT yeast gro inh
O=C(Nc1ccc(N2CCOCC2)c(Cl)c1)c1cccc(F)c1	-0.7	1	13.6	0.9	-3.5	13.5
CCCOc1ccc(C(O)(CCC)CCN2CCCCC2)cc1 (stereo not drawn)	49.3	1.1	-14.5	1.1	-1.7	-21.1
Cn1c(C(=O)N2CCC(C(=O)N3CCN(Cc4ccc5c(c4)OCO5)CC3)CC2)cc2sccc21	8.0	0.8	-8.8	0.8	2.0	4.5
O=c1oc(-c2ccccc2)nc2sc3c(c12)CCC3	-4.7	0.9	-32.6	0.9	/	-5.5
Cn1c(N2CCOCC2)c(/C=N/OC(=O)c2cccnc2Cl)c2ccccc21	100.1*	0.9	3.9	0.9	-9.3	32.5
COc1ccccc1C(=O)NCC(=O)OC(C)C(=O)NC(=O)NC1CCCCC1 (stereo not drawn)	-1.6	1.1	2.8	1	-2.7	5.9
c1ccc(CCNc2ncnc3scc(C4COc5ccccc5O4)c23)cc1 (stereo not drawn)	84.8*	0.8	60.0*	0.8	1.0	69.1*
Cc1cccn2c(=O)c3cc(C(=O)NC4CCCCC4)c(=N)n(CCN4CCOCC4)c3nc12	/	/	-184.9	/	/	/
COc1ccc(C(c2nnnn2C2CCCC2)N2CCN(c3ccccc3)CC2)cc1 (stereo not drawn)	62.6*	0.9	7.7	0.9	-4.2	28.9
O=C1CCCc2c1[nH]c1ccc(CN3CCCCC3)cc21	59.3*	1	-117.9	1	-3.9	3.5
O=C(/C=C/c1ccc(N2CCCCC2)c([N+](=O)[O-])c1)c1ccc(O)cc1	99.9*	0.9	-17.8	0.9	20.2	91.0*
Cn1c(=O)[nH]c(=O)c2c1nc(SCCN1CCCCC1)n2Cc1ccccc1	99.4*	0.9	28.1	0.9	4.4	-3.1
COc1ccc(Nc2nc(N)c([N+](=O)[O-])c(NCCO)n2)cc1	/	/	-4.0	/	/	/
O=C(N/N=C/c1ccc([N+](=O)[O-])o1)c1cc2c(ccc3ccccc32)o1	98.7*	1.1	-90.2	1.3	0.6	45.9
Cc1cc(N2CCN(C(=O)c3ccco3)CC2)n2nc(C)c(-c3ccccc3)c2n1	12.7	0.9	-378.8	0.9	3.8	63.0*
O=C(c1cccc(Br)c1)c1conc1C(=O)c1ccco1	-2.7	1	24.3	1	/	67.2*
C=C(C)Cn1cnc2c(oc3nc4c(cc32)CCCC4)c1=O	/	/	24.0	/	11.3	/
Cc1ccc(NC(=O)COC(=O)c2ccc([N+](=O)[O-])o2)cc1S(=O)(=O)N1CCCCC1	-5.2	0.8	-36.8	0.9	16.2	5.8
Cc1cc(N2CCN(C)CC2)nc2ccc(NC(=S)NCCN3CCc4ccccc4C3)cc12	100.5*	1	-56.0	1.1	-2.6	10.7
CCNc1nc(C)nc2c1oc1ccccc12	32.8	1	-1.4	1	4.5	9.2
N#CC(C#N)=C1C=CC=CN1/C(=C\c1ccccc1Cl)C(=O)c1ccccc1	-1.8	0.6	-86.1	0.9	/	67.5*
COc1cc(/C=N/n2cnnc2)ccc1OS(=O)(=O)c1ccccc1[N+](=O)[O-]	9.1	1.1	59.4*	1	9.8	15.2
Cn1nc(-c2ccc(C(=O)NCCO)cc2)c2ccccc2c1=O	/	/	1.9	/	-19.3	/
O=C1NN=C(CSc2n[nH]c(=S)s2)CS1	-5.8	2.1*	0.8	0.9	-92.1	-19.5
O=C(NCc1ccccc1C(F)(F)F)C1CC(c2ccc(C(F)(F)F)cc2)=NO1 (stereo not drawn)	/	/	25.2	/	3.0	/
CCn1cnc2scc(-c3ccccc3)c2c1=O	-2.1	1.1	-9.3	1.1	-12.4	-2.5
O=C(NCCCn1ccnc1)c1cn(-c2ccccc2)nc1-c1ccc(F)cc1	7.2	0.9	20.7	1	8.4	7.8
CCOC(=O)c1ccc(Cl)c(NC(=O)c2cccnc2)c1	-5.2	0.9	-9.9	1	0.8	-1.4
